Laboratory results published in ChEMBL document CHEMBL1781965, “Onoceranoid-type triterpenoids from Lansium domesticum” (2011).
Values after ≈ are worked out from the molar mass of the structure shown.

Experiments:
Assay type in all cases: functional
Alcaligenes faecalis = experiment: Antibacterial activity against Alcaligenes faecalis ATCC 8750 after 18 hrs by microdilution assay; details: ATCC 8750, 18 h
How it was run: (§1)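 Broth microdilution in Mueller Hinton broth, inoculum 5 × 10^5–10^6 cfu/mL final, compounds dissolved in DMSO (at most 1% in the solution), 37 °C for 18 h aerobically. Blank controls received DMSO alone; magnolol served as positive control.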

Shigella flexneri = experiment: Antibacterial activity against Shigella flexneri ATCC 12022 after 18 hrs by microdilution assay; details: ATCC 12022, 18 h; how it was run: as §1
Bacillus cereus = experiment: Antibacterial activity against Bacillus cereus clinical isolate after 18 hrs by microdilution assay; how it was run: as §1
Micrococcus luteus = experiment: Antibacterial activity against Micrococcus luteus ATCC 9341 after 18 hrs by microdilution assay; details: ATCC 9341, 18 h; how it was run: as §1
Serratia marcescens = experiment: Antibacterial activity against Serratia marcescens ATCC 25419 after 18 hrs by microdilution assay; details: ATCC 25419, 18 h; how it was run: as §1
[1] = tested on: Staphylococcus epidermidis; experiment: Antibacterial activity against Staphylococcus epidermidis ATCC 12228 after 18 hrs by microdilution assay; details: ATCC 12228, 18 h; how it was run: as §1
Escherichia coli = experiment: Antibacterial activity against Escherichia coli ATCC 25922 after 18 hrs by microdilution assay; details: ATCC 25922, 18 h; how it was run: as §1
Bacillus subtilis = experiment: Antibacterial activity against Bacillus subtilis ATCC 6633 after 18 hrs by microdilution assay; details: ATCC 6633, 18 h; how it was run: as §1
Staphylococcus aureus [2] = experiment: Antibacterial activity against Staphylococcus aureus ATCC 25923 after 18 hrs by microdilution assay; details: ATCC 25923, 18 h; how it was run: as §1
Pseudomonas aeruginosa = experiment: Antibacterial activity against Pseudomonas aeruginosa ATCC 14502 after 18 hrs by microdilution assay; details: ATCC 14502, 18 h; how it was run: as §1
Staphylococcus aureus [3] = experiment: Antibacterial activity against Micrococcus pyogenes clinical isolate after 18 hrs by microdilution assay; how it was run: as §1

| MIC (Alcaligenes faecalis) [µg/mL] | MIC (Shigella flexneri) [µg/mL] | MIC (Bacillus cereus) [µg/mL] | MIC (Micrococcus luteus) [µg/mL] | MIC (Serratia marcescens) [µg/mL] | MIC [1] [µg/mL] | MIC (Escherichia coli) [µg/mL] | MIC (Bacillus subtilis) [µg/mL] | MIC (Staphylococcus aureus [2]) [µg/mL] | MIC (Pseudomonas aeruginosa) [µg/mL] | MIC (Staphylococcus aureus [3]) [µg/mL] | Compound |
| --- | --- | --- | --- | --- | --- | --- | --- | --- | --- | --- | --- |
| > 50 | > 50 | 3.12 (≈ 6.86 µM) | 6.25 (≈ 13.7 µM) | > 50 | 12.5 (≈ 27.5 µM) | > 50 | 3.12 (≈ 6.86 µM) | 6.25 (≈ 13.7 µM) | > 50 | 3.12 (≈ 6.86 µM) | C=C1CC[C@H]2C(C)(C)[C@@H](O)CC[C@]2(C)[C@H]1CCC1=C(C)C(=O)C[C@H]2C(C)(C)C(=O)CC[C@]12C [LAMESTICUMIN C] |
| > 50 | > 50 | 3.12 (≈ 6.8 µM) | > 50 | > 50 | > 50 | > 50 | 12.5 (≈ 27.2 µM) | > 50 | > 50 | > 50 | CC1=CC[C@H]2C(C)(C)C(=O)CC[C@]2(C)[C@H]1CC/C=C(\C)CC/C=C(\C)CC[C@@H](O)C(C)(C)O [LAMESTICUMIN F] |
| > 50 | > 50 | 12.5 (≈ 46.9 µM) | 12.5 (≈ 46.9 µM) | > 50 | 12.5 (≈ 46.9 µM) | > 50 | 12.5 (≈ 46.9 µM) | 25 (≈ 93.9 µM) | > 50 | 25 (≈ 93.9 µM) | C=CCc1ccc(O)c(-c2cc(CC=C)ccc2O)c1 [MAGNOLOL] |
| > 50 | > 50 | 3.12 (≈ 6.86 µM) | > 50 | > 50 | > 50 | > 50 | 6.25 (≈ 13.7 µM) | > 50 | > 50 | > 50 | C=C1CC[C@H]2C(C)(C)C(=O)CC[C@]2(C)[C@H]1CCC1=C(C)[C@H](O)C[C@H]2C(C)(C)C(=O)CC[C@]12C [LAMESTICUMIN D] |
| > 50 | > 50 | 3.12 (≈ 6.26 µM) | > 50 | > 50 | 12.5 (≈ 25.1 µM) | > 50 | 12.5 (≈ 25.1 µM) | 50 (≈ 100 µM) | > 50 | 12.5 (≈ 25.1 µM) | C=C(C)[C@@H]1CCC(=C)[C@H](CC[C@H]2C(C)=CC[C@@H](C(=C)C)[C@]2(C)CCC(=O)O)[C@@]1(C)CCC(=O)OCC |
| > 50 | > 50 | 3.12 (≈ 6.38 µM) | 3.12 (≈ 6.38 µM) | > 50 | 12.5 (≈ 25.6 µM) | > 50 | 3.12 (≈ 6.38 µM) | 6.25 (≈ 12.8 µM) | > 50 | 3.12 (≈ 6.38 µM) | C=C1CC[C@H]2C(C)(C)[C@@H](O)CC[C@]2(C)[C@H]1CC[C@H]1C(C)=CC[C@@H](C(C)(C)O)[C@]1(C)CCC(=O)OC [LAMESTICUMIN B] |
| > 50 | > 50 | 3.12 (≈ 6.44 µM) | 6.25 (≈ 12.9 µM) | > 50 | 12.5 (≈ 25.8 µM) | > 50 | 3.12 (≈ 6.44 µM) | 6.25 (≈ 12.9 µM) | > 50 | 3.12 (≈ 6.44 µM) | C=C(C)[C@@H]1CC=C(C)[C@H](CC[C@H]2C(=C)CC[C@H]3C(C)(C)[C@@H](O)CC[C@]23C)[C@@]1(C)CCC(=O)OCC [ETHYL LANSIOLATE] |
| > 50 | > 50 | 3.12 (≈ 6.04 µM) | > 50 | > 50 | 12.5 (≈ 24.2 µM) | > 50 | 12.5 (≈ 24.2 µM) | > 50 | > 50 | 50 (≈ 96.8 µM) | C=C(C)[C@@H]1CC=C(C)[C@H](CC[C@H]2C(=C)CC[C@@H](C(C)(C)O)[C@]2(C)CCC(=O)OCC)[C@@]1(C)CCC(=O)O |
| > 50 | > 50 | 3.12 (≈ 6.21 µM) | 6.25 (≈ 12.4 µM) | > 50 | 12.5 (≈ 24.9 µM) | > 50 | 3.12 (≈ 6.21 µM) | 6.25 (≈ 12.4 µM) | > 50 | 3.12 (≈ 6.21 µM) | C=C(C)[C@@H]1CC=C(C)[C@H](CC[C@H]2C(=C)CC[C@@H](C(C)(C)O)[C@]2(C)CCC(=O)OC)[C@@]1(C)CCC(=O)O [LAMESTICUMIN A] |
| > 50 | > 50 | 3.12 (≈ 6.44 µM) | > 50 | > 50 | > 50 | > 50 | 12.5 (≈ 25.8 µM) | > 50 | > 50 | 6.25 (≈ 12.9 µM) | C=C1CC[C@H]2C(C)(C)C(=O)CC[C@]2(C)[C@H]1CCC1=C(C)[C@H](O)C[C@@H](C(=C)C)[C@]1(C)CCC(=O)OC [LAMESTICUMIN E] |
